pIC50, pKd: −log10 of the molar value. Activity calls are given as the source filed them. The calls are words filed in the database; no cut-off is given here.
Legend:
[1] = molecular target: T1, Epidermal growth factor receptor (Homo sapiens, UniProt P00533); assay: Binding affinity to wild type EGFR (unknown origin)
[2] = molecular target: T2, Epidermal growth factor receptor (Homo sapiens, UniProt P00533, L858R/T790M); assay: Binding affinity to EGFR T790M/L858R double mutant (unknown origin); format: protein assay
T2 sequence (P00533 25-1210 T790M/L858R limits assumed): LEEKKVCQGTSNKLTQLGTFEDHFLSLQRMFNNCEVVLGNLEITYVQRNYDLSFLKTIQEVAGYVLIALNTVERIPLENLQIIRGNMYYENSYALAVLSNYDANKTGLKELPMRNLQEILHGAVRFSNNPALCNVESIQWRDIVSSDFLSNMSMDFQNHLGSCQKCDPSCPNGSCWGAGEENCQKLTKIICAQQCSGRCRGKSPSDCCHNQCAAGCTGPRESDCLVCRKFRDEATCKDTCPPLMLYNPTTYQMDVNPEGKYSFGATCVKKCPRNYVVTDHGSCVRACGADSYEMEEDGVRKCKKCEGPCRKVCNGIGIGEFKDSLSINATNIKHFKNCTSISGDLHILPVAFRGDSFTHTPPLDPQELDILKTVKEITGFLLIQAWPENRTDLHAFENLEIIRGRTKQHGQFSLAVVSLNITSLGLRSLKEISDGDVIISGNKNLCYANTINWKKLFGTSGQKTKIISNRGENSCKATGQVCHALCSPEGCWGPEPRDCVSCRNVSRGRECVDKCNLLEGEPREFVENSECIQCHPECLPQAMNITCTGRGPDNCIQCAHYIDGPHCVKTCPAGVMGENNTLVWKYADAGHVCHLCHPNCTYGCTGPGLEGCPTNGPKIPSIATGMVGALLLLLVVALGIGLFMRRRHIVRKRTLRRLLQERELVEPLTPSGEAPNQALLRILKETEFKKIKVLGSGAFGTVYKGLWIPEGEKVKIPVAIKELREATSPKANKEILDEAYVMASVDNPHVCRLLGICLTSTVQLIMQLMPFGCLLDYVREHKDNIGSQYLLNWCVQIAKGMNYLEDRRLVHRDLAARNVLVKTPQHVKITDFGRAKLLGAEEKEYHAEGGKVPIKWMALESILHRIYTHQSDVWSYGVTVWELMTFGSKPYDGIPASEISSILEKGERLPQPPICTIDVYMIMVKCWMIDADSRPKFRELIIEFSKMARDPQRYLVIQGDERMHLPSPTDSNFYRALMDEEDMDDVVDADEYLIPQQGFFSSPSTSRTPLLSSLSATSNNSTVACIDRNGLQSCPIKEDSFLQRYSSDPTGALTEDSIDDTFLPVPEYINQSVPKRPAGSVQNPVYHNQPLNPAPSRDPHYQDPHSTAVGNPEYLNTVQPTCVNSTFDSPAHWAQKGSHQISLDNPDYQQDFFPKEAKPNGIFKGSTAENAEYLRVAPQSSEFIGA

NCI-H1975 [3] = assay: Cytotoxicity against human NCI-H1975 cells harboring EGFR L858R/T790M double mutant assessed as inhibition of cell proliferation after 72 hrs by CellTiter-Glo assay; format: functional, cell-based; conditions: NCI-H1975, 72 h
[4] = Cytotoxicity against human HCC827 cells harboring EGFR 746 to 750 deletion mutant assessed as inhibition of cell proliferation after 72 hrs by CellTiter-Glo assay; format: functional, cell-based; conditions: HCC827, 72 h
A-431 = assay: Cytotoxicity against human A431 cells expressing wild-type EGFR assessed as inhibition of cell proliferation after 72 hrs by CellTiter-Glo assay; format: cell-based; conditions: A-431, 72 h
[5] = molecular target: T2, Epidermal growth factor receptor; assay: Inhibition of EGFR L858R/T790M double mutant phosphorylation in human NCI-H1975 cells after 60 mins by mesoscale multiplex assay; format: cell-based
[6] = molecular target: Epidermal growth factor receptor (Homo sapiens, UniProt P00533, 746-750DEL); assay: Inhibition of EGFR 746 to 750 deletion mutant phosphorylation in human HCC827 cells after 60 mins by mesoscale multiplex assay; format: cell-based
Chain of Epidermal growth factor receptor (Homo sapiens, UniProt P00533, 746-750DEL) (P00533 whole entry, looked up, stated change not applied): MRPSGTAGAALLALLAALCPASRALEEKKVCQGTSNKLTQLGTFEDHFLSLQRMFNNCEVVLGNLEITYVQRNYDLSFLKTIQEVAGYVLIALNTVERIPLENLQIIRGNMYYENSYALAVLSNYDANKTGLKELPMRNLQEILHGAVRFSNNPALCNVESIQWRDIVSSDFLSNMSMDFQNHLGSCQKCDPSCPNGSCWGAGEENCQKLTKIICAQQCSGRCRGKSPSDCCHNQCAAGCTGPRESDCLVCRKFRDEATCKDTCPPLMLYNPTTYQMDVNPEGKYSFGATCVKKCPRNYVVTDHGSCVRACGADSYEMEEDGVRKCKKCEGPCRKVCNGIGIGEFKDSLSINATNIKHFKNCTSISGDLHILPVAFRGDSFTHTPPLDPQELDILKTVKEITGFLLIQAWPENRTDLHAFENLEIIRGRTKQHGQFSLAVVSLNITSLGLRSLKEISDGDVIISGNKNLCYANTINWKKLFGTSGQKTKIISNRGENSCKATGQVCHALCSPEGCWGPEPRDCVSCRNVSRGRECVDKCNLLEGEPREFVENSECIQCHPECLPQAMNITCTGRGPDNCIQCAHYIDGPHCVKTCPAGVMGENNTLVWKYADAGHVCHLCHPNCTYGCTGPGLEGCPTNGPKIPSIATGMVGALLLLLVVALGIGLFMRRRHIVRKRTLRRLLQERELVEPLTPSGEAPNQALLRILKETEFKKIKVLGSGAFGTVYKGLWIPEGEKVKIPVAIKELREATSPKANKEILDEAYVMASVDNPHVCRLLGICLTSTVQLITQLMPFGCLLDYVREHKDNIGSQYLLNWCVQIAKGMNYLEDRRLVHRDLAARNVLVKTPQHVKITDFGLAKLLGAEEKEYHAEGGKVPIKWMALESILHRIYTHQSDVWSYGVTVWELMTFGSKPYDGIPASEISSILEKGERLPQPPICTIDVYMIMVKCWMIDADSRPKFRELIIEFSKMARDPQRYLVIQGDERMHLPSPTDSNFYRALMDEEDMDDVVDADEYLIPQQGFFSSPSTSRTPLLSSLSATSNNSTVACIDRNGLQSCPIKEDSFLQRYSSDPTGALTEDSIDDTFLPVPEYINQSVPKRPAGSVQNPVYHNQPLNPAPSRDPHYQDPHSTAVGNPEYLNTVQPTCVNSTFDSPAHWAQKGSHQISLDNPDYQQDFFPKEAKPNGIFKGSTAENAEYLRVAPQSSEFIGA

[7] = molecular target: T1, Epidermal growth factor receptor; assay: Inhibition of wild type EGFR phosphorylation in human A431 cells after 60 mins by mesoscale multiplex assay; format: cell-based, A-431
Mus musculus = assay: In vivo inhibition of EGFR L858R/T790M double mutant phosphorylation in human NCI-H1975 cells xenografted in athymic nude mouse at 30 mg/kg, po measured at 4 hrs by mesoscale multiplex assay relative to control; format: functional
Procedure, shortened: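 Female athymic nude mice carried matrigel plugs holding 5 x 10⁶ H1975 cells, n = 3 per group. Control or compound given at 30 mg/kg po. Plugs and plasma taken 4 h after dosing. p-EGFR in plug measured by quantitative MSD assay, given as % p-EGFR/PRAS40 vs control.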

NCI-H1975 [8] = assay: Antitumor activity against human NCI-H1975 cells xenografted in athymic nude mouse assessed as tumor growth inhibition at 30 mg/kg, po qd administered for 2 weeks started on day 6 post tumor implantation measured on day 19 relative to control; format: functional
Rattus norvegicus [9] = species on record: Rattus norvegicus; assay: Hepatobiliary toxicity in Sprague-Dawley rat measured for 4 days; format: organism-based; conditions: in vivo, 96 h
Rattus norvegicus [10] = assay: Clearance in Sprague-Dawley rat at 1 mg/kg, iv; format: ADME, organism-based; conditions: in vivo
Procedure, shortened: (§1)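 Male Sprague Dawley rats, 3 animals per route; mean values. IV dose 1 mg/kg as a DMSO solution. Oral dose 10 mg/kg, in one of three vehicles by compound: 1% Pluronic F68/2% HPMC/15% HPBCD/82% water–methanesulfonic acid pH 4.5; 20% HPBCD/80% water–methanesulfonic acid pH 4.0; or 1% Pluronic F68/2% HPMC/97% water–methanesulfonic acid pH 4.0.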

[11] = Volume of distribution at steady state in Sprague-Dawley rat at 1 mg/kg, iv; format: ADME, organism-based; conditions: in vivo, read-out: Vdss; procedure, shortened: as §1
[12] = Half life in Sprague-Dawley rat at 1 mg/kg, iv; format: ADME, organism-based; conditions: in vivo; procedure, shortened: as §1
Rattus norvegicus [13] = assay: AUC (0 to infinity) in Sprague-Dawley rat at 10 mg/kg, po; format: ADME, organism-based; set-up: dose 10 mg/kg, route oral, time infinity; conditions: in vivo; procedure, shortened: as §1
Rattus norvegicus [14] = assay: Oral bioavailability in Sprague-Dawley rat at 10 mg/kg; format: ADME, organism-based; conditions: in vivo; procedure, shortened: as §1

T1 sequence (P00533 whole entry): as the sequence (P00533 whole entry, looked up, stated change not applied) above

Structure (SMILES)	pIC50 (NCI-H1975 [3])	pIC50 [4]	pIC50 (A-431)	further results
C=CC(=O)Nc1cccc(-n2c3nc(Nc4ccc(N5CCC(N(C)C)CC5)cc4OC)ncc3c(=O)n3ccnc23)c1				pKd [1]: 6.51; pKd [2]: 8.59
C=CC(=O)Nc1cccc(-n2c(=O)cc(C)c3cnc(Nc4ccc(N5CCNCC5)cc4OC)nc32)c1	7.17	6.68	< 6.00	
C=CC(=O)Nc1cccc(-n2c(=O)cc(C)c3cnc(Nc4ccc(N5CCN(C(C)=O)CC5)cc4OC)nc32)c1	7.52	7.24	< 5.30	
C=CC(=O)Nc1cccc(-n2c(=O)cc(C)c3cnc(Nc4ccc(N(C)CCN(C)C)cc4OC)nc32)c1	8.10	7.66	< 6.00	pIC50 [5]: 8.22; pIC50 [6]: 7.92; pIC50 [7]: 6.28; inhibition in vivo at 30 mg/kg (Mus musculus): 80%; TGI (NCI-H1975 [8]): Active; Activity (Rattus norvegicus [9]): Non-toxic; CL (Rattus norvegicus [10]): 7.7 L/h/kg; Vd [11]: 20 L/kg; half-life [12]: 2.6 h; AUC (Rattus norvegicus [13]): 160 nM·h; F (Rattus norvegicus [14]): 21%
C=CC(=O)Nc1cccc(-n2c(=O)c(Cc3ccccc3)cc3cnc(Nc4ccc(N5CCN(C)CC5)cc4OC)nc32)c1	8.40	7.74	6.60	
C=CC(=O)Nc1cccc(-n2c(=O)c(OC)cc3cnc(Nc4ccc(N5CCN(C)CC5)cc4OC)nc32)c1	6.56	7.21	6.70	
C=CC(=O)Nc1cccc(-n2c(=O)cc(C)c3cnc(Nc4ccc(C5CCN(C)CC5)cc4OC)nc32)c1	8.40	7.48		

Source: ChEMBL document CHEMBL3632511, “Oxopyrido[2,3-d]pyrimidines as Covalent L858R/T790M Mutant Selective Epidermal Growth Factor Receptor (EGFR) Inhibitors” (ACS Med Chem Lett, 2015)
